SUMO Mot1 rescue: blocks SUMOylation pathway, rescuing yeast Mot1-301 growth. S. cerevisiae Mot1-301 growth rescue, ATP luminescence, 38.5C; percent above DMSO median, 100 means doubled. growth rescue, % at 18.8 µM. actives 1% (n = 320,000). AID 2716;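 active means every valid replicate shows activation above 250% relative to neutral control wells; inactive means the rest, any valid replicate at or below 250%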;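 further: OY570 slx delta 5 strain wells were the positive control but not used for scaling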
AI-2 QS mod: modulators of Vibrio harveyi AI-2 quorum sensing system | Vibrio harveyi JMH597 AI-2 luminescence/OD600 ratio, 9 h; stronger effect = lower value; strain lacks LuxN and CqsS sensors; 0 = neutral-control median | activity change, % at 7.5 µM | actives 0.4% (n = 300,000); in the data active means activity change below about -75%, passing the limit was not always enough;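 further: luminescence divided by OD600 gain over 9 h not by final OD600 alone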
KCNQ1 inh: human KCNQ1 channel inhibition; P51787; CHO-K1 KCNQ1, FluxOR thallium flux fluorescence; stronger effect = higher value; B-score at 10 µM; actives 1.3% (n = 310,000);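 active means compounds whose thallium flux B-score, printed positive for inhibition, exceeds three library SD while starting fluorescence stays within three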;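 further: channel opened by potassium depolarization with thallium stimulus after 20 min compound exposure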
hERG rescue: hERG (human) protection from proarrhythmic block | Q12809 | CHO-hERG, FluxOR thallium flux, dofetilide IC70 present | actives 0.51% (n = 310,000) | activation (rescue from dofetilide block), less the hit threshold, % at 10 µM;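 active means activation above the mean of controls blocked by dofetilide plus 5 SD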;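 further: thallium influx through hERG after potassium depolarization seen as dye fluorescence rise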
Target sequence (Q12809 whole entry, looked up): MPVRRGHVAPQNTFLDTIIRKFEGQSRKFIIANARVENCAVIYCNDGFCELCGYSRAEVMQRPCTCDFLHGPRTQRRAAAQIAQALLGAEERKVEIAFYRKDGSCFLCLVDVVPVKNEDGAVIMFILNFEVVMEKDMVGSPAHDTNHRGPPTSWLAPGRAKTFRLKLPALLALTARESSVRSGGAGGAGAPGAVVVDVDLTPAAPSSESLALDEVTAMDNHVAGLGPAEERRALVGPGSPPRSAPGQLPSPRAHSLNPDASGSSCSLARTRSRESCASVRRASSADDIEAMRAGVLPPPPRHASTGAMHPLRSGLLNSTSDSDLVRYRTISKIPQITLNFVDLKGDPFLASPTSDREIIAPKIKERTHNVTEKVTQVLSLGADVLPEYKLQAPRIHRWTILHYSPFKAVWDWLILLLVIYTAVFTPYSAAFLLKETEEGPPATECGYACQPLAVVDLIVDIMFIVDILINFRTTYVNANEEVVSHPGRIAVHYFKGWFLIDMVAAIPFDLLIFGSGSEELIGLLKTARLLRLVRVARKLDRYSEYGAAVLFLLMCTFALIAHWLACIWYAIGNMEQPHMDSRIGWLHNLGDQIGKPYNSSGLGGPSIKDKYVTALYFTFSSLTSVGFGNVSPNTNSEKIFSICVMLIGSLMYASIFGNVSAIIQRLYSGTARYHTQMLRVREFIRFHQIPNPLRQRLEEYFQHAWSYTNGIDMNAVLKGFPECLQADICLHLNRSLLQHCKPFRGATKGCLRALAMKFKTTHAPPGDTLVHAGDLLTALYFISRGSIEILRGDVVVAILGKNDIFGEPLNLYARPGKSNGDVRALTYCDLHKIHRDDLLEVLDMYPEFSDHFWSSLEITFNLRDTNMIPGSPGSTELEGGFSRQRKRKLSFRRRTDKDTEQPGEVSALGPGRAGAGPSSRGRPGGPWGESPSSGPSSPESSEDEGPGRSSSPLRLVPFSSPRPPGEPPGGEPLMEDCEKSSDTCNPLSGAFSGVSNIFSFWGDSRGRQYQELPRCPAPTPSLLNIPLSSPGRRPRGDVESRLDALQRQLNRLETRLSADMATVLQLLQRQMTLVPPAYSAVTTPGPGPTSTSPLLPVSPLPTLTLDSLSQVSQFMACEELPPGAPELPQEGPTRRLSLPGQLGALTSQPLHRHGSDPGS
KCC2 mod: modulates chloride dependent transport by human KCC2. KCC2 cells, thallium flux FluoZin-2 fluorescence. B-score of Tl+ flux slope (higher = more flux/activation; lower = inhibition) at 10 µM. actives 2.2% (n = 190,000);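 active means thallium flux slope and its plate-corrected score both differing from the plate sample mean at a set confidence after two filtering rounds, in either direction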;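 further: slope of fluorescence scaled to starting intensity during 10 to 20 s after thallium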
KCNQ1 act: potentiators or activators of human KCNQ1 potassium channel | P51787 | CHO-K1 KCNQ1, thallium flux FluxOR fluorescence; stronger effect = higher value | B-score at 10 µM | actives 0.35% (n = 310,000) | AID 2648;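 active means fluorescence ratio B-score, a plate-corrected score, at least three library SD, with initial intensity B-score within 5 SD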
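Doses: Single concentration per compound, DMSO matched to controls | Test system: KCNQ1-transfected CHO-K1 cells | Timing: 90 min dye loading and 20 min compound exposure, both at room temperature | Measured by: Kinetic FluxOR thallium fluorescence, 10-s 1-Hz baseline, 110-s post-stimulus read | Medium: Assay buffer with matched DMSO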
An asterisk follows results filed as active; i = inactive; / = no result given. Hits are enriched below; roughly 4.2% of the tested compounds scored in any of these assays.

SMILES	SUMO Mot1 rescue	AI-2 QS mod	KCNQ1 inh	hERG rescue	KCC2 mod	KCNQ1 act
COc1ccc(C)cc1NC(=O)CSc1nnc(COc2ccccc2)n1Cc1ccco1	/	2.3	i	-15.2	-1.32	i
CC(C)(C)NS(=O)(=O)c1ccc(-c2csnn2)s1	4.9	3.1	i	-6.0	1.28	i
Cc1cccc(C(=O)NC(=S)NNC(=O)c2ccccc2Cl)c1	-17.8	22.1	i	-1.4	40.1*	i
O=C(Oc1c(-c2ccccc2)c(=O)n2c3c(cccc13)CC2)c1cccc([N+](=O)[O-])c1	2.0	-1.1	6*	-11.3	-2.7	i
N#Cc1ccsc1NC(=O)COC(=O)C1=NNC(=O)CC1	-4.4	/	/	/	/	/
COc1cccc(-c2nc(N3CCCCC3C)c3ccccc3n2)c1O (stereo not drawn)	-16.8	3.6	8*	-9.9	-2.02	i
O=C(CCc1ccccc1)NNC(=S)NC(=O)c1ccc(Cl)cc1	-8.8	36.7	i	-4.8	68.3*	i
O=C1CCC(c2ccc(-n3ccnc3)cc2)=NN1	-7.0	-26.1	i	-6.4	/	33*
CCn1cc(CCC(=O)NCc2cccc(OC)c2OC)c2ccccc21	42.9	23.6	i	6.4*	/	i
NC1=C(Br)C(=O)c2ccccc2C1=O	45.2	-89.6*	i	-0.2	-0.0492	i
O=C(Cc1ccccc1F)Nc1ccccc1N1CCCC1	7.4	14.7	i	-8.7	/	i
CCOC(=O)c1sc(NC(=O)CSc2nc3c(c(=O)n2-c2ccc(C)cc2)SCC3)c(C(=O)OCC)c1C	-28.9	7.3	i	-8.9	0.283	i
CC(Sc1nnc2ccccn12)C(N)=O (stereo not drawn)	/	-9.0	i	5.0*	0.933	i
NS(=O)(=O)c1ccc(NC(=S)NCc2cccs2)cc1	40.0	20.8	i	6.6*	1.06	i
COc1ccccc1N1CCN(C(=O)c2cc(-c3cccc(Cl)c3)on2)CC1	0.5	16.3	i	-10.0	0.216	i
Cc1cccc(OCC(=O)Nc2ccccc2N2CCCC2)c1C	6.6	13.0	i	-16.3	/	i
Cc1nc(N2CCOCC2)c2c(C)c(C(=O)Nc3ccccc3C(F)(F)F)sc2n1	40.8	3.8	i	-11.6	-0.367	i
CCCCOc1cccc(C(=O)Nc2ccc(S(=O)(=O)Nc3cc(C)on3)cc2)c1	15.3	17.5	i	-8.1	/	i
CCN(CC)CCOc1ccc(/C(=C(\Cl)c2ccccc2)c2ccccc2)cc1	-31.3	3.3	11*	-33.7	/	i
CC(/C=N/n1c(-c2ccccc2)n[nH]c1=S)=C\c1ccco1	4.4	14.4	i	-10.8	/	i
CC1CN(S(=O)(=O)c2ccc(-c3nc4ccccc4s3)cc2)CC(C)O1 (stereo not drawn)	-14.9	9.0	i	4.6*	-0.108	i
O=C1NN=C(c2ccc(Cl)cc2)CC1c1cccc(Br)c1 (stereo not drawn)	14.3	30.4	i	-7.5	-3.18	i
Clc1cnc(N/N=C/c2cccs2)c(Cl)c1	-1.5	29.6	6*	-13.1	-0.367	i
S=C(Nc1ccc(N2CCOCC2)cc1)Nc1ccc2nc(-c3ccco3)c(-c3ccco3)nc2c1	-1.4	29.2	6*	-25.4	/	i
CC(=O)c1sc(NC(=O)c2ccc(Cl)cc2)nc1C	92.9	-2.7	i	-4.8	/	i
SMILES	SUMO Mot1 rescue	AI-2 QS mod	KCNQ1 inh	hERG rescue	KCC2 mod	KCNQ1 act
Cn1nccc1C(=O)N1CCN(c2ncccn2)CC1	336.0*	6.5	i	-8.0	/	i
Cc1cccc(C)c1NC(=O)NC1(C(=O)NCCCN2CCOCC2)CCCCC1	/	7.7	i	-8.7	0.262	i
NC(=O)N/N=C/c1coc2ccc3ccccc3c2c1=O	334.2*	2.3	i	-5.0	/	i
Nc1cc(N2CCCC2)c(Cl)cc1[N+](=O)[O-]	307.5*	-3.0	i	-9.3	0.388	i
COc1ccc(C(=O)N/N=C/c2ccc3cccc(OCc4ccccc4)c3n2)cc1	-11.7	20.1	i	-3.2	4.08*	i
CC1CCC2(CC1)NC(=O)N(Cc1cccc(C(F)(F)F)c1)C2=O (stereo not drawn)	-10.0	6.5	i	-11.1	0.534	i
Cn1ncc2c(N3CCN(c4ccccc4F)CC3)ncnc21	-3.0	19.8	i	-4.1	-0.0344	i

Screening data from PubChem BioAssay.
